The source of these data is ChEMBL document CHEMBL4184143 (J Med Chem, 2017).

Series [1] can be described thus: Drug level in SCID mouse at 25 mg/kg, po after 1 hr by LC-MS/MS analysis. The series is classed as ADME, organism-based. The following applies: in vivo, read-out: Drug uptake. The essentials:
(§1)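 SCID mice received a single oral dose of 25 mg/kg in 20% (v/v) PCP/70% (v/v) PBS vehicle. Blood was collected and centrifuged to plasma, which was stored at −80 °C. Plasma drug concentration was measured by a validated LC–MS/MS method.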

The nature of series [2]: Drug level in SCID mouse at 25 mg/kg, po after 3 hrs by LC-MS/MS analysis. The following applies: in vivo, read-out: Drug uptake. The series is classed as ADME, organism-based. The essentials:
as §1

A further series relates to MOLM-13. Nature of the series: Growth inhibition of human MOLM13 cells after 4 days by WST-8 assay. The series is classed as functional, cell-based. The following applies: MOLM-13, 96 h. An outline of the steps:
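MOLM-13 leukemia cells were seeded at 10,000 cells/well and exposed to serially diluted compound for 4 days. Signal was normalized to DMSO controls, and IC50 was fitted by nonlinear regression.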

The test system of series [3] is MV4-11. Nature of the series: Growth inhibition of human MV4-11 cells after 4 days by WST-8 assay. Particulars: MV4-11, 96 h. The series is classed as functional, cell-based.
Series [4] has as its target T1, Bromodomain-containing protein 4 (Homo sapiens, UniProt O60885). As to the kind of experiment: Inhibition of FAM-labeled ZBA248 binding to recombinant human N-terminal His6-tagged BRD4 bromodomain 2 (333 to 460 residues) expressed in Rosetta2 DE3 cells after 30 mins by Flourescence polarization assay. The series is classed as biochemical.
The target of series [5] is T1, Bromodomain-containing protein 4. Nature of the series: Inhibition of FAM-labeled ZBA248 binding to recombinant human N-terminal His6-tagged BRD4 bromodomain 1 (44 to 168 residues) expressed in Rosetta2 DE3 cells after 30 mins by Flourescence polarization assay. The series is classed as biochemical.
The nature of series [6]: Drug level in SCID mouse at 25 mg/kg, po after 6 hrs by LC-MS/MS analysis. The series is classed as ADME, organism-based. The following applies: in vivo, read-out: Drug uptake. An outline of the steps: as §1
Series [7] can be described thus: Half life in Sprague-Dawley rat at 25 mg/kg, po by LC/MS method. The series is classed as ADME, organism-based. Particulars: in vivo. An outline of the steps:
(§2)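 Sprague Dawley rats were dosed iv at 5 mg/kg or orally at 25 mg/kg, with compound dissolved in 20% (v/v) PCP/70% (v/v) PBS vehicle. Blood was drawn by catheter at 0, 5, 15, 30 min and 1, 2, 4, 6, 8, 24 h and spun to plasma, which was stored at −80 °C. Plasma drug was quantified by a validated LC–MS/MS method, and parameters were derived noncompartmentally.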

Series [8] in a line: Cmax in Sprague-Dawley rat at 25 mg/kg, po by LC/MS method. The series is classed as ADME, organism-based. Further details: dose 25 mg/kg, route oral. Particulars: in vivo. An outline of the steps:
as §2

Series [9] is described as follows: AUC (0 to t) in Sprague-Dawley rat at 25 mg/kg, po by LC/MS method. The series is classed as ADME, organism-based. The following applies: in vivo. An outline of the steps: as §2
Series [10] is described as follows: Half life in CD1 mouse liver microsomes at 1 uM by LC/MS method. The series is classed as ADME, microsome.
Series [11] in a line: Half life in Sprague-Dawley rat liver microsomes at 1 uM by LC/MS method. The series is classed as ADME, microsome.
A short description of series [12]: Half life in human liver microsomes at 1 uM by LC/MS method. The series is classed as ADME, microsome.
Series [13] in a line: Aqueous solubility of the compound in 5% DMSO/10% cremophor/85% saline. Particulars: buffer. The series is classed as physicochemical.
Series [14] deals with MV4-11. Nature of the series: Antitumor activity against human MV4-11 cells xenografted in SCID mouse assessed as tumor growth inhibition at 50 mg/kg, po qd measured 2 to 3 times weekly during treatment and once weekly post dose. The series is classed as functional. The following applies: MV4-11, po, read-out: TGI. The essentials:
(§3)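 At ~100 mm3, mice were randomized to treatment or vehicle control. Tumors were measured by electronic calipers. Animals were checked daily for signs of toxicity and weighed 2–3 times weekly on treatment, then at least weekly afterwards.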

Series [15] deals with Mus musculus. As to the kind of experiment: Toxicity in SCID mouse implanted with human MV-411 cells assessed as weight loss at 50 mg/kg, po qd measured 2 to 3 times weekly during treatment and weekly post dose. The series is classed as organism-based. The following applies: in vivo. The essentials:
as §3

In series [16] the test system is Mus musculus. Nature of the series: Toxicity in SCID mouse implanted with human MV4-11 cells at 50 mg/kg, po qd measured 2 to 3 times weekly during treatment and once weekly post dose. The series is classed as organism-based. Particulars: in vivo. An outline of the steps: as §3

With `COc1cc2c(cc1-c1c(C)noc1C)[nH]c1ncnc(-c3c(C4CC4)n[nH]c3C)c12`, the concentration at 1 h in [1] came out at 2200 ng/mL. The concentration at 3 h in series [2] was 872 ng/mL. Besides, the IC50 amounted to 36 nM with MOLM-13, 6 nM with MV4-11 [3], 11.7 nM in series [4] and 24.1 nM in series [5]. Besides, the Ki was determined as 2.7 nM in [4] and 7 nM in series [5]. Further, in series [6], the concentration at 6 h was found to be 72 ng/mL.
As to `COc1cc2c(cc1-c1c(C)noc1C)[nH]c1ncnc(-c3c(C)[nH]c4ccccc34)c12`, the IC50 was 65 nM with MOLM-13, 6.6 nM in the series on MV4-11 [3], 1.1 nM in series [4] and 5 nM in series [5]. In addition, the values for the Ki in [4] and in series [5] were less than 0.5 nM and 0.7 nM, respectively. In addition, the half-life in series [7] is 1.7 h. In series [8], the Cmax is 1400 ng/mL. In series [9], this compound showed an AUC(0-t) of 13400 ng·h/mL. Moreover, the t1/2 in [10] is 0.067 h; in series [11], more than 1 h; in series [12] it was 0.13 h. The solubility entry in series [13] is “Insoluble”.
Regarding `COc1cc2c(cc1-c1c(C)noc1C)ncc1[nH]c(=O)n([C@H](C)c3ccccn3)c12`, the inhibition in vivo at 50 mg/kg in the series on MV4-11 [14] was more than 80%. In addition, the Activity entry in the series with Mus musculus [15] and in the series on Mus musculus [16] was “Non-Toxic” each time.
As for `COc1cc2c(cc1-c1c(C)noc1C)[nH]c1nc(C)nc(-c3c(C)[nH]c4ccccc34)c12`, the IC50 was 20 nM in the series with MOLM-13, 2 nM with MV4-11 [3], 1.9 nM in series [4] and 6.1 nM in [5]. For the same compound, the inhibition constant Ki in [4] is less than 0.5 nM; in series [5] it was 0.8 nM. The t1/2 was more than 1 h in series [10], more than 1 h in [11] and 0.15 h in series [12].
Take `COc1cc2c(cc1-c1c(C)noc1C)[nH]c1nc(C)nc(-c3cc(C)nc4ccccc34)c12`: the IC50 with MOLM-13 amounted to 69 nM; in the series with MV4-11 [3] it was 17 nM; in [4], 5.2 nM; in [5] it was 19.7 nM. The results for the Ki in [4] and in series [5] were 1.6 nM and 5.7 nM, respectively. For the same compound, the t1/2 in [10], in series [11] and in [12] was more than 1 h in each case.
In the case of `COc1cc2c(cc1-c1c(C)noc1C)[nH]c1ncnc(-n3nnc4ccccc43)c12`, the IC50 is more than 10000 nM with MOLM-13, more than 10000 nM in the series with MV4-11 [3], more than 1000 nM in series [4] and more than 1000 nM in [5]. Besides, the Ki in [4] and in series [5] was more than 1000 nM each time.
